ChEMBL document CHEMBL5505959, “Identification of 4-amino-2-Pyridones as new potent PCSK9 inhibitors: From phenotypic hit discovery to in vivo tolerability” (Eur J Med Chem, 2024)
Activity calls are given as the source filed them. The rule behind the calls is not given here.

How the values were obtained:
HepG2 [1] = experiment: Cytotoxicity against human HepG2 cells assessed as reduction in cell viability at 5 uM measured after 24 hrs by SRB assay relative to control; format: functional
In short: (§1)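 HepG2 seeded 8000 cells/well in complete MEM; next day medium replaced with 0.4 % FBS medium containing compound or DMSO control. Viability was read by sulforhodamine B assay after 24 h, with absorbance at 570 nm. Dose-response series used 6.25, 12.5, 25, 50 or 100 μM; newer analogues were tested at a fixed 5 μM. Data are mean ± SD of three independent experiments.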

[2] = Toxicity in C57BL/6 mouse assessed as reduction in ALT plasma level at 40 mg/kg, sc measured after 7 days by ELISA method; format: organism-based; settings: in vivo, 168 h, time 7 day
In short: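 Male C57BL/6J mice, 3 months old, dosed subcutaneously at 40 mg/kg daily for seven days in Transcutol. Killed under isoflurane 6 h after the final dose. Retro-orbital blood taken into EDTA and spun at 3000 rpm, 4 °C, 10 min. Plasma ALT measured by ELISA kit. Mean ± SEM, n = 5–6 per group.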

HepG2 [3] = experiment: Inhibition of basal PCSK9 activity in human HepG2 cells at 6.25 to 12.5 uM incubated for 24 hrs by luciferase assay; format: functional, cell-based; settings: dose 6.25-12.5 µM
In short: (§2)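 HepG2 cells were seeded at 8 × 10⁵ per well and transiently transfected with pGL3-PCSK9-D4 (−440 to −94 region), or with SRE- or HNF-mutant constructs. At 48 h post-transfection, cells were treated 24 h with compound or simvastatin 5 μM. Promoter activity was read as luciferase luminescence.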

HepG2 [4] = experiment: Effect on FAS mRNA level in human HepG2 cells at 6.25 to 25 uM by qRT-PCR analysis; settings: dose 6.25-25 µM
HepG2 [5] = experiment: Downregulation of PCSK9 mRNA level in human HepG2 cells by qRT-PCR analysis; format: functional, cell-based; settings: dose 6.25-25 µM
In short: (§3)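 Total RNA was taken from treated HepG2 cells for RT-qPCR of PCSK9, FAS and HMG-CoA reductase. Cycling was 50 °C 10 min, 95 °C 2 min, then 40 cycles of 95 °C 5 s and 60 °C 10 s. Relative quantification used ΔΔCt against 18S, corrected for primer efficiency. Mean ± SD of three independent experiments.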

HepG2 [6] = experiment: Inhibition of simvastatin induced PCSK9 activation in human HepG2 cells at 6.25 to 12.5 uM incubated for 24 hrs by luciferase assay; format: functional, cell-based; settings: dose 6.25-12.5 µM; in short: as §2
[7] = Downregulation of PCSK9 expression in human HepG2 cells at 6.25 to 12.5 uM by Western blot analysis relative to control; format: functional; settings: dose 6.25-12.5 µM
In short: (§4)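 HepG2 cells were treated overnight or for 24 h, alone or with simvastatin 40 μM. Lysates (1 % NP-40, 150 mM NaCl, 50 mM Tris-HCl pH 7.5) were loaded at 25 µg protein on 4–20 % SDS-PAGE. Blots were probed for proPCSK9, mature PCSK9 and LDLR, and densitometry was normalized to β-actin or GAPDH. Mean ± SD of three independent experiments.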

HepG2 [8] = experiment: Downregulation of mature PCSK9 protein expression in human HepG2 cells at 6.25 uM by Western blot analysis; format: functional, cell-based; in short: as §4
[9] = Downregulation of proPCSK9 protein expression in human HepG2 cells at 12.5 uM by Western blot analysis relative to control; format: functional; in short: as §4
HepG2 [10] = experiment: Downregulation of proPCSK9 protein expression in human HepG2 cells at 6.25 uM by Western blot analysis; format: functional, cell-based; in short: as §4
HepG2 [11] = experiment: Downregulation of PCSK9 level in human HepG2 cells at 6.25 to 12.5 uM under conditioned media by ELISA method; format: functional, cell-based; settings: dose 6.25-12.5 µM
In short: (§5)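 Secreted PCSK9 was measured in HepG2 conditioned media with a human PCSK9 DuoSet sandwich ELISA. Media were centrifuged at 15000 rpm for 10 min and diluted before reading absorbance at 450 nm. Values were normalized to HepG2 total protein content. Mean ± SD of three independent experiments.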

HepG2 [12] = experiment: Effect on HMG-CoA reductase mRNA level in human HepG2 cells at 50 to 100 uM by qRT-PCR analysis; format: functional, cell-based; settings: dose 50-100 µM; in short: as §3
HepG2 [13] = experiment: Effect on HMG-CoA reductase mRNA level in human HepG2 cells at 6.25 to 25 uM by qRT-PCR analysis; format: functional, cell-based; settings: dose 6.25-25 µM; in short: as §3
HepG2 [14] = experiment: Inhibition of PCSK9 promotor activity in human HepG2 cells harbouring pGL3-PCSK9-SRE mutant at 6.25 to 12.5 uM incubated for 24 hrs by luciferase assay; format: functional, cell-based; settings: dose 6.25-12.5 µM; in short: as §2
HepG2 [15] = experiment: Inhibition of PCSK9 promotor activity in human HepG2 cells harbouring pGL3-PCSK9-HNF mutant at 6.25 to 12.5 uM incubated for 24 hrs by luciferase assay; format: functional, cell-based; settings: dose 6.25-12.5 µM; in short: as §2
[16] = Downregulation of extracellular PCSK9 level in human HepG2 cells at 6.25 to 12.5 uM under conditioned media by ELISA method relative to control; format: functional; settings: dose 6.25-12.5 µM; in short: as §5
HepG2 [17] = experiment: Induction of LDLR expression in human HepG2 cells at 6.25 incubated for 24 hrs in presence of simvastatin by Western blot analysis; format: functional, cell-based; in short: as §4
HepG2 [18] = experiment: Inhibition of PCSK9 transcription activity in human HepG2 cells harbouring FLAG tagged PCSK9 at 6.25 to 12.5 uM incubated for 24 hrs by luciferase assay; format: functional, cell-based; settings: dose 6.25-12.5 µM
[19] = Downregulation of simvastatin induced PCSK9 expression in human HepG2 cells at 12.5 uM by Western blot analysis relative to control; format: functional; in short: as §4
[20] = Downregulation of mature PCSK9 protein expression in human HepG2 cells at 12.5 uM by Western blot analysis relative to control; format: functional; in short: as §4
HepG2 [21] = experiment: Downregulation of proPCSK9 level in human HepG2 cells by Western blot analysis; format: functional, cell-based; in short: as §4
HepG2 [22] = experiment: Downregulation of mature PCSK9 level in human HepG2 cells by Western blot analysis; format: functional, cell-based; in short: as §4
HepG2 [23] = experiment: Induction of LDLR expression in human HepG2 cells by Western blot analysis; format: functional, cell-based; in short: as §4
HepG2 [24] = experiment: Downregulation of simvastatin induced PCSK9 expression in human HepG2 cells measured after 24 hrs by Western blot analysis; format: functional, cell-based; in short: as §4
HepG2 [25] = experiment: Downregulation of PCSK9 mRNA level in human HepG2 cells at 6 to 25 uM by qRT-PCR analysis; format: functional, cell-based; settings: dose 6-25 µM; in short: as §3
HepG2 [26] = experiment: Cytotoxicity against human HepG2 cells assessed as reduction in cell viability at 6 to 100 uM measured after 24 hrs by SRB assay; format: functional, cell-based; settings: dose 6-100 µM; in short: as §1
HepG2 [27] = experiment: Downregulation of PCSK9 protein level in human HepG2 cells at 5 uM by Western blot analysis; format: functional, cell-based; in short: as §4
HepG2 [28] = experiment: Effect on proPCSK9 expression in human HepG2 cells by Western blot analysis; format: functional, cell-based; in short: as §4
[29] = Induction of LDLR expression in human HepG2 cells by measuring fold increase by Western blot analysis; format: functional; in short: as §4
HepG2 [30] = experiment: Downregulation of PCSK9 mRNA level in human HepG2 cells at 25 uM by qRT-PCR analysis; format: functional, cell-based; in short: as §3
HepG2 [31] = experiment: Cytotoxicity against human HepG2 cells assessed as reduction in cell viability at 50 to 100 uM measured after 24 hrs by SRB assay; format: functional, cell-based; settings: dose 50-100 µM; in short: as §1
HepG2 [32] = experiment: Cytotoxicity against human HepG2 cells assessed as reduction in cell viability at 25 uM measured after 24 hrs by SRB assay; format: functional, cell-based; in short: as §1
HepG2 [33] = experiment: Cytotoxicity against human HepG2 cells assessed as reduction in cell viability at 100 uM measured after 24 hrs by SRB assay; format: functional, cell-based; in short: as §1

CCCCCNc1cc(C)n(Cc2ccccc2)c(=O)c1
Activity (HepG2 [1]): >95%

COc1cccc(CNc2cc(C)n(Cc3cccc(OC)c3OC)c(=O)c2)c1OC
Activity (HepG2 [1]): >95%

CC(=O)N(Cc1ccc(C(F)(F)F)cc1)c1cc(C)n(Cc2ccc(C(F)(F)F)cc2)c(=O)c1
Activity (HepG2 [1]): >95%

Cc1cc(C(=O)C2=C(O)C(=O)N(CCCN3CCOCC3)C2c2ccncc2)ccc1OCc1ccccc1 (configuration not stated)
Activity [2]: Non-Toxic

Cc1cc(NCc2ccc(Cl)cc2)cc(=O)n1CCC(C)C
Activity (HepG2 [1]): >95%

CCCCCNc1cc(C)n(Cc2ccc(Cl)cc2)c(=O)c1
inhibition (HepG2 [3]): inactive
Activity (HepG2 [4]): inactive
Activity (HepG2 [5]): Dose-Dependent Effect
inhibition (HepG2 [6]): Active
Activity [7]: 65%
Activity (HepG2 [8]): inactive
Activity [9]: 100%
Activity (HepG2 [10]): inactive
Activity (HepG2 [11]): Active
Activity (HepG2 [12]): Active
Activity (HepG2 [13]): inactive
inhibition (HepG2 [14]): inactive
inhibition (HepG2 [15]): inactive
Activity [16]: 35.8%
Activity (HepG2 [17]): Active
inhibition (HepG2 [18]): inactive
Activity [19]: 100%
Activity [20]: 100%

Cc1cc(NCCC(C)C)cc(=O)n1Cc1ccccc1
Activity (HepG2 [1]): >95%

Cc1cc(NCc2ccc(C(F)(F)F)cc2)cc(=O)n1CC(C)C
Activity (HepG2 [1]): >95%

CCCCCn1c(C)cc(NCc2ccccc2)cc1=O
Activity (HepG2 [1]): >95%

CCCCCNc1cc(C)n(Cc2ccc(OC)cc2)c(=O)c1
Activity (HepG2 [21]): Active
Activity (HepG2 [22]): Active
Activity (HepG2 [23]): inactive

CCC(C)(C)C(=O)O[C@H]1C[C@@H](C)C=C2C=C[C@H](C)[C@H](CC[C@@H]3C[C@@H](O)CC(=O)O3)[C@H]21
Activity (HepG2 [24]): inactive

Cc1cc(NC2CCCC2)cc(=O)n1Cc1ccc(C(F)(F)F)cc1
Activity (HepG2 [1]): >95%

CCCCCn1c(C)cc(NCc2ccc(Cl)cc2)cc1=O
Activity (HepG2 [25]): Active
Activity (HepG2 [26]): inactive
Activity (HepG2 [27]): Active

COc1ccc(CNc2cc(C)n(Cc3ccc(OC)cc3)c(=O)c2)cc1
Activity (HepG2 [1]): >95%

CCCCCNc1cc(C)n(Cc2ccc(C(F)(F)F)cc2)c(=O)c1
Activity (HepG2 [1]): >95%

CCCCCN(C(C)=O)c1cc(C)n(Cc2ccc(C(F)(F)F)cc2)c(=O)c1
Activity (HepG2 [1]): >95%

Cc1cc(NCc2ccc(CCC(C)C)cc2)cc(=O)n1Cc1ccc(CCC(C)C)cc1
Activity (HepG2 [28]): inactive
fold change (FC) [29]: 3
Activity (HepG2 [1]): >95%

Cc1cc(NCc2ccccc2)cc(=O)n1CCC(C)C
Activity (HepG2 [1]): >95%

CCCCCn1c(C)cc(NCc2ccc(C(F)(F)F)cc2)cc1=O
Activity (HepG2 [1]): >95%

COc1ccc(CNc2cc(C)n(Cc3ccc(OC)c(OC)c3)c(=O)c2)cc1OC
Activity (HepG2 [1]): >95%

Cc1cc(NCc2ccc(Cl)cc2)cc(=O)n1Cc1ccc(Cl)cc1
Activity (HepG2 [1]): >95%

Cc1cc(NCCc2ccccc2)cc(=O)n1Cc1ccc(Cl)cc1
Activity (HepG2 [30]): Active
Activity (HepG2 [31]): Active
Activity (HepG2 [32]): inactive

CCCCCNc1cc(C)n(CCCCC)c(=O)c1
Activity (HepG2 [33]): Active
Activity (HepG2 [25]): Active
Activity (HepG2 [27]): Active

CCCCCNc1cc(C)n(Cc2cccc(OC)c2OC)c(=O)c1
Activity (HepG2 [1]): >95%

COc1ccc(Cn2c(C)cc(NC3CCCC3)cc2=O)cc1
Activity (HepG2 [1]): >95%
